Consider four compounds from ChEMBL document CHEMBL1126152, “Fluoronaphthyridines as antibacterial agents. 4. Synthesis and structure-activity relationships of 5-substituted-6-fluoro-7-(cycloalkylamino)-1,4-dihydro-4-oxo-1,8- naphthyridine-3-carboxylic acids” (J Med Chem, 1992).

In brackets after ≈: the same amount, converted by molar mass.

One data set concerns Enterobacter cloacae. The data set can be described thus: In vitro for antibacterial activity against Enterobacter cloacae. The data set is classed as functional.
Another data set deals with Morganella morganii. The data set can be described thus: In vitro for antibacterial activity against Morganella morganii. The data set is classed as functional. In a few lines: (§1)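 MIC by serial 2-fold broth dilution in nutrient broth with an inoculum of 10^6 CFU/mL. Compound range was 0.0005–250 μg/mL. Plates were incubated 18 h at 37 °C. MIC was taken as the lowest concentration preventing visible growth.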

For another data set, the system named is Proteus mirabilis. The data set can be described thus: In vitro for antibacterial activity against Proteus mirabilis. The data set is classed as functional. The method in brief:
as §1

Data set [1] can be described thus: (§2) Solubility was measured at PH - 7.2 buffer.
In data set [2] the test system is Streptococcus pneumoniae. In words: Antibacterial activity against Streptococcus pneumoniae. The class given is functional.
Data set [3] can be described thus: Lethal dose was determined in OF1-strain female Swiss mice after oral administration of the drug. The following applies: mouse, in vivo.
For the next data set, the system named is Enterococcus faecalis. In words: In vitro for antibacterial activity against Enterococcus faecalis. The data set is classed as functional. In a few lines: as §1
A short description of data set [4]: Partition coefficient (logD). The following applies: octanol/water.
The subject of the next data set is Serratia marcescens. In words: In vitro for antibacterial activity against Serratia marcescens. The class given is functional. The method in brief:
as §1

Data set [5] has as its system Escherichia coli. The data set can be described thus: In vitro for antibacterial activity against Escherichia coli. The data set is classed as functional. In a few lines:
as §1

In data set [6] the test system is Staphylococcus aureus. The data set can be described thus: animal or person. The data set is classed as functional. The following applies: in Mus musculus, po, read-out: PD50.
The test system of data set [7] is Staphylococcus aureus. In words: Antibacterial activity against Staphylococcus aureus. The class given is functional.
The subject of the next data set is Klebsiella pneumoniae. The data set can be described thus: In vitro for antibacterial activity against Klebsiella pneumoniae. The class given is functional. The method in brief: as §1
Data set [8] concerns Pseudomonas aeruginosa. The data set can be described thus: In vitro for antibacterial activity against Pseudomonas aeruginosa. The data set is classed as functional. In a few lines:
as §1

Data set [9] can be described thus: Lethal dose was determined in OF1-strain female Swiss mice after intra venous administration of the drug. The following applies: mouse, in vivo, iv.
The subject of data set [10] is Escherichia coli. The data set can be described thus: Compound was tested for […] against Escherichia coli A 15119 after oral administration of drug in mice. The class given is functional. The following applies: read-out: PD50. In a few lines:
(§3)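 Mouse protection test against systemic infection. Compound was dissolved in sterile water and given orally to female OF1-strain Swiss mice weighing 18–25 g, with five mice per group.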

In the next data set the test system is Bacteroides fragilis. In words: In vitro for antibacterial activity against […]. The class given is functional. The method in brief: as §1
For data set [11], the system named is Streptococcus pneumoniae. In words: animal or person. The following applies: in Mus musculus, po, read-out: PD50. The data set is classed as functional.
Data set [12] relates to Pseudomonas aeruginosa. The data set can be described thus: Compound was tested for […] against Pseudomonas aeruginosa A 9843 after oral administration of drug in mice,. The following applies: read-out: PD50. The data set is classed as functional. The method in brief: as §3
For another data set, the species on record is Mus musculus. The following applies: in vivo.
Data set [13] deals with Pseudomonas aeruginosa. The data set can be described thus: Compound was tested for […] against Pseudomonas aeruginosa A 9843 after oral administration of drug in mice, value in the parenthesis indicates 95% confidence limits. The following applies: read-out: PD50. The data set is classed as functional. The method in brief: as §3
Data set [14] can be described thus: % dose recovered in mouse urine. The following applies: % recovery.
For data set [15], the system named is Staphylococcus. The data set can be described thus: Compound was tested for […] against Staphylococcus aureus A 15090 after oral administration of drug in value in the parenthesis indicates 95% confidence limits. The data set is classed as functional. The following applies: read-out: PD50. In a few lines: as §3
Data set [16] can be described thus: in vivo. The following applies: mouse, plasma.
Data set [17] can be described thus: in vivo. The following applies: mouse, plasma, T1/2.
A short description of data set [18]: as §2. The data set is classed as physicochemical. In a few lines: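 Excess solid was shaken overnight at 22 °C in pH 7.2 buffer for injection, then filtered. The diluted filtrate was assayed by HPLC with UV detection.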
Data set [19] in a line: Max plasma concentration was measured by 40 mg/kg dose of peroral administration. The data set is classed as ADME, organism-based. The following applies: po. Details: dose 40 mg/kg, route oral. The method in brief: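 Mice were dosed orally at 40 mg/kg, and compound levels were measured in blood. Values came from duplicate or triplicate experiments and are stated as accurate to ±50%.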

Data set [20] deals with Pseudomonas aeruginosa. In words: animal or person. The following applies: in Mus musculus, po, read-out: PD50. The class given is functional.
The test system of data set [21] is Staphylococcus. The data set can be described thus: Compound was tested for […] against Staphylococcus aureus A 15090 after oral administration of drug in mice. The data set is classed as functional. The following applies: read-out: PD50. The method in brief: as §3

Broadly, the MIC is the least concentration at which growth counts as inhibited. Read a low MIC as inhibition by little substance. In general, solubility refers to the concentration that dissolves in the medium under given conditions. For orientation: LD50 means the dose at which mortality reaches 50%. The logD is the decadic logarithm of the distribution of all forms, ionised or not, between an organic phase and buffer at a given pH. The low end stands for lower lipophilicity, the high end for higher lipophilicity. `Cc1c(F)c(N2CC[C@H](N)C2)nc2c1c(=O)c(C(=O)O)cn2C1CC1`: the MIC amounted to 0.002 µg/mL (≈ 0.00577 µM) with Enterobacter cloacae; 0.016 µg/mL (≈ 0.0462 µM) in the data set with Morganella morganii; 0.008 µg/mL (≈ 0.0231 µM) against Proteus mirabilis; 0.13 µg/mL (≈ 0.375 µM) against Streptococcus pneumoniae [2]; 0.13 µg/mL (≈ 0.375 µM) with Enterococcus faecalis; 0.004 µg/mL (≈ 0.0115 µM) against Serratia marcescens. Moreover, the minimum inhibitory concentration (MIC) with Escherichia coli [5] was 0.002 µg/mL (≈ 0.00577 µM); with Staphylococcus aureus [7], 0.004 µg/mL (≈ 0.0115 µM); with Klebsiella pneumoniae, 0.004 µg/mL (≈ 0.0115 µM); in the data set with Pseudomonas aeruginosa [8], 0.25 µg/mL (≈ 0.722 µM); in the data set on Bacteroides fragilis, 0.25 µg/mL (≈ 0.722 µM). The compound also showed a solubility in [1] of 70 µg/mL (≈ 202 µM). Further, the results for the LD50 in data set [3] and in data set [9] were 2500 mg/kg and 56 mg/kg, respectively. In addition, the logD in data set [4] turned out to be 0.78. For the same compound, the ED50 in the data set with Staphylococcus aureus [6] came out at 5.5 mg/kg; with Escherichia coli [10] it was 1.8 mg/kg; in the data set with Streptococcus pneumoniae [11], 19 mg/kg; in the data set on Pseudomonas aeruginosa [12] it was 2.8 mg/kg.

As usually defined, the AUC is concentration integrated over time. What is called Cmax is the peak of the concentration-time curve. Usually half-life stands for how long it takes for the measured level to halve. For `Cc1c(F)c(N2CC3CC2CN3)nc2c1c(=O)c(C(=O)O)cn2C(C)(C)C` (configuration not stated), the minimum inhibitory concentration (MIC) with Enterobacter cloacae worked out at 0.13 µg/mL (≈ 0.347 µM); in the data set with Morganella morganii, 0.13 µg/mL (≈ 0.347 µM); with Proteus mirabilis, 0.25 µg/mL (≈ 0.668 µM); in the data set with Streptococcus pneumoniae [2], 0.25 µg/mL (≈ 0.668 µM); against Enterococcus faecalis, 0.5 µg/mL (≈ 1.34 µM); in the data set with Serratia marcescens, 0.13 µg/mL (≈ 0.347 µM). Besides, the MIC against Escherichia coli [5] worked out at 0.03 µg/mL (≈ 0.0801 µM); with Staphylococcus aureus [7], 0.02 µg/mL (≈ 0.0534 µM); in the data set with Klebsiella pneumoniae, 0.06 µg/mL (≈ 0.16 µM); in the data set with Pseudomonas aeruginosa [8] it was 2 µg/mL (≈ 5.34 µM); against Bacteroides fragilis, 32 µg/mL (≈ 85.5 µM). The same compound returned an AUC in the data set listed under Mus musculus of 74000 ng·h/mL. Further, the ED50 is 4.1 mg/kg in the data set with Pseudomonas aeruginosa [13] and 12.5 mg/kg in the data set on Staphylococcus [15]. This compound came in with a dose excreted in data set [14] of 12%. For the same compound, the maximum concentration (Cmax) in the data set “in vivo [16]” stood at 22000 ng/mL. Besides, the half-life in the data set “in vivo [17]” was determined as 3.1 h.

Take `CCn1cc(C(=O)O)c(=O)c2c(C)c(F)c(N3CC[C@H](N)C3)nc21`: the minimal inhibitory concentration (MIC) against Enterobacter cloacae was determined as 0.008 µg/mL (≈ 0.0239 µM); against Morganella morganii, 0.03 µg/mL (≈ 0.0897 µM); against Proteus mirabilis, 0.13 µg/mL (≈ 0.389 µM); with Streptococcus pneumoniae [2] it was 0.5 µg/mL (≈ 1.5 µM); in the data set on Enterococcus faecalis it was 2 µg/mL (≈ 5.98 µM); in the data set with Serratia marcescens it was 0.13 µg/mL (≈ 0.389 µM). The MIC came out at 0.002 µg/mL (≈ 0.00598 µM) in the data set with Escherichia coli [5], 0.016 µg/mL (≈ 0.0479 µM) in the data set on Staphylococcus aureus [7], 0.016 µg/mL (≈ 0.0479 µM) against Klebsiella pneumoniae and 1 µg/mL (≈ 2.99 µM) against Pseudomonas aeruginosa [8]. For the same compound, the concentration in solution in data set [18] (solubility) was 30 µg/mL (≈ 89.7 µM).

Regarding `Cc1c(F)c(N2CC[C@H](N)C2)nc2c1c(=O)c(C(=O)O)cn2C(C)(C)C`, the MIC in the data set on Enterobacter cloacae came to 0.03 µg/mL (≈ 0.0828 µM); with Morganella morganii, 0.06 µg/mL (≈ 0.166 µM); in the data set on Proteus mirabilis, 0.06 µg/mL (≈ 0.166 µM); in the data set with Streptococcus pneumoniae [2] it was 0.25 µg/mL (≈ 0.69 µM); against Enterococcus faecalis, 0.13 µg/mL (≈ 0.359 µM); in the data set on Serratia marcescens, 0.13 µg/mL (≈ 0.359 µM). Moreover, the MIC is 0.004 µg/mL (≈ 0.011 µM) in the data set with Escherichia coli [5]; 0.004 µg/mL (≈ 0.011 µM) against Staphylococcus aureus [7]; 0.03 µg/mL (≈ 0.0828 µM) against Klebsiella pneumoniae; 1 µg/mL (≈ 2.76 µM) against Pseudomonas aeruginosa [8]; 4 µg/mL (≈ 11 µM) with Bacteroides fragilis. Besides, the Cmax (in data set [19]; in the data set “in vivo [16]”) was 7000 ng/mL each time. Further, the ED50 was 25 mg/kg in the data set on Pseudomonas aeruginosa [20], 4.1 mg/kg in the data set with Staphylococcus [21] and over 25 mg/kg in the data set on Streptococcus pneumoniae [11]. In addition, the concentration in solution in data set [1] (solubility) came to 570 µg/mL (≈ 1570 µM). The dose excreted in [14] was found to be 7%. Further, the pH-dependent lipophilicity (logD) in data set [4] came out at 1.14. The half-life in “in vivo [17]” came out at 2.83 h.
